Legend:
[1] = tested on: VIE (5 strains), ATCC® MP-1™ panel; assay: MIC, extended VIE panel; type: cell-based, Enterococci; details: range over 5 strains, broth microdilution, 37 °C, 20 h
[2] = tested on: peptidoglycan precursors D-Ala-D-Lac; details: remodeling of peptidoglycan precursors from D-Ala-D-Ala to D-Ala-D-Lac; cited from earlier work
MurJ:lipid II complex = assay: Native mass spectrometry, MurJ:lipid II complex; type: binding; details: 5 µM MurJ with 3 µM lipid II, then 7 µM compound
Procedure, shortened: (§1)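 Purified MurJ was buffer-exchanged into 200 mM ammonium acetate pH 8.0 with 2× critical micelle concentration LDAO and infused via gold-coated capillaries. Settings were capillary 1.1 kV, m/z 1,000–20,000, S-lens RF 100%, HCD 200 V, trapping gas 7.5, 200 °C, resolution 12,500, noise level 3, and no in-source dissociation.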

HEK293 cells = assay: MTT viability assay, HEK293; type: cell-based, human; details: 500 μg/mL, 48 h, relative to 1% (v/v) DMSO vehicle control; n = 3
Procedure, shortened: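 HEK293 cells were kept in DMEM with 10% (v/v) FBS, 1% (v/v) penicillin/streptomycin and 4.5 g/L glucose at 37 °C, 5% CO2, passaged tri-weekly. MTT viability was measured after test compound at 500 μg/mL and normalized to 1% (v/v) DMSO vehicle. The positive control was the cytotoxic peptide NaD1 at 50 μM. Three technical replicates were run, with unpaired two-tailed Student's t tests.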

acetyl-Lys-D-Ala-D-Lac = assay: Microscale thermophoresis binding, D-Ala-D-Lac tripeptide; details: MST, fluorescently labeled tripeptide, 25 °C; N = 3, ±S.D.; n.b.: no binding
Procedure, shortened: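 The tripeptide was labelled with an amine-reactive red NHS dye and mixed 1:1 with aqueous test compound (final 200 μM to 6.1 nM). Mixtures were incubated 5 min at 25 °C and read at 25 °C with 20% LED and 20% IR laser power (30 s on, 5 s off). The thermophoresis + T-jump signal from three independent runs was fitted to a single-site binding model.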

MurJ = assay: Native mass spectrometry, direct binding to MurJ; details: 3 µM compound added to MurJ
Procedure, shortened: as §1

## CN[C@H](CC(C)C)C(=O)N[C@H]1C(=O)N[C@@H](CC(N)=O)C(=O)N[C@H]2C(=O)N[C@H]3C(=O)N[C@H](C(=O)N[C@H](C(=O)O)c4cc(O)cc(O)c4-c4cc3ccc4O)[C@H](O)c3ccc(c(Cl)c3)Oc3cc2cc(c3O[C@@H]2O[C@H](CO)[C@@H](O)[C@H](O)[C@H]2O[C@H]2C[C@](C)(N)[C@H](O)[C@H](C)O2)Oc2ccc(cc2Cl)[C@H]1O [Vancomycin]
[1]
  MIC, VIE (5 strains): 8 to 16 µg/mL
[2]
  Reduction of vancomycin binding and antimicrobial activity: 1,000 fold
MurJ:lipid II complex
  Ternary complex formation with MurJ:lipid II (native mass spectra): expected ternary complex was formed
HEK293 cells
  Viability of HEK293 cells (MTT): significant decrease in the viability
acetyl-Lys-D-Ala-D-Lac
  KD, acetyl-Lys-D-Ala-D-Lac: no binding was observed
MurJ
  Direct binding to MurJ (native mass spectra): no binding was observed

Reference: article PMC10104512 (Proceedings of the National Academy of Sciences of the …, 2023)
